Assays:
Type in all cases: functional, cell-based
[1] = target: Transient receptor potential cation channel subfamily A member 1 (Rattus norvegicus) (UniProt Q6RI86); assay: Agonist activity at rat TRPA1 ion channel expressed in HEK293 cells assessed as calcium influx by fluo-4-Am-based fluorimetry relative to allyl isothiocyanate
[2] = target: T1, Transient receptor potential cation channel subfamily V member 1 (Homo sapiens, UniProt Q8NER1); assay: Agonist activity at human TRPV1 ion channel expressed in HEK293 cells assessed as calcium influx by fluo-4-Am-based fluorimetry relative to ionomycin
[3] = target: T1, Transient receptor potential cation channel subfamily V member 1; assay: Antagonist activity at human TRPV1 ion channel expressed in HEK293 cells assessed as inhibition of capsaicin-induced calcium influx incubated for 5 mins prior to capsicin-induction by fluo-4-AM-based fluorimetry
In short: (§1)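 Stably transfected HEK293 (human TRPV1 or rat TRPA1) were loaded with Fluo-4-AM, washed in Tyrode's buffer and read by spectrofluorimetry (ex 488/em 516 nm). […] Inhibition of the agonist-evoked [Ca2+]i rise was recorded, giving IC50.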

[4] = target: T1, Transient receptor potential cation channel subfamily V member 1; assay: Agonist activity at human TRPV1 ion channel expressed in HEK293 cells assessed as calcium influx by fluo-4-Am-based fluorimetry
[5] = target: T2, Transient receptor potential cation channel subfamily A member 1 (Rattus norvegicus, UniProt Q6RI86); assay: Antagonist activity at rat TRPA1 ion channel expressed in HEK293 cells assessed as inhibition of AITC-induced calcium influx incubated for 5 mins prior to AITC-induction by fluo-4-AM-based fluorimetry; in short: as §1
[6] = target: T2, Transient receptor potential cation channel subfamily A member 1; assay: Agonist activity at rat TRPA1 ion channel expressed in HEK293 cells assessed as calcium influx by fluo-4-Am-based fluorimetry
[7] = target: Transient receptor potential cation channel subfamily A member 1 (Rattus norvegicus) (UniProt Q6RI86); assay: Agonist activity at rat TRPA1 ion channel expressed in HEK293 cells assessed as calcium influx by fluo-4-Am-based fluorimetry relative to ionomycin
In short: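 HEK293 cells stably transfected with rat TRPA1 cDNA, loaded with Fluo-4-AM in EMEM, washed twice in Tyrode's buffer and read in a spectrofluorimeter cuvette (ex 488 nm, em 516 nm). [Ca2+]i was measured before and after adding various concentrations of test compound. Responses in non-transfected wild-type HEK293 cells served as baseline and were subtracted from transfected-cell values.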

T1 sequence (Q8NER1 whole entry): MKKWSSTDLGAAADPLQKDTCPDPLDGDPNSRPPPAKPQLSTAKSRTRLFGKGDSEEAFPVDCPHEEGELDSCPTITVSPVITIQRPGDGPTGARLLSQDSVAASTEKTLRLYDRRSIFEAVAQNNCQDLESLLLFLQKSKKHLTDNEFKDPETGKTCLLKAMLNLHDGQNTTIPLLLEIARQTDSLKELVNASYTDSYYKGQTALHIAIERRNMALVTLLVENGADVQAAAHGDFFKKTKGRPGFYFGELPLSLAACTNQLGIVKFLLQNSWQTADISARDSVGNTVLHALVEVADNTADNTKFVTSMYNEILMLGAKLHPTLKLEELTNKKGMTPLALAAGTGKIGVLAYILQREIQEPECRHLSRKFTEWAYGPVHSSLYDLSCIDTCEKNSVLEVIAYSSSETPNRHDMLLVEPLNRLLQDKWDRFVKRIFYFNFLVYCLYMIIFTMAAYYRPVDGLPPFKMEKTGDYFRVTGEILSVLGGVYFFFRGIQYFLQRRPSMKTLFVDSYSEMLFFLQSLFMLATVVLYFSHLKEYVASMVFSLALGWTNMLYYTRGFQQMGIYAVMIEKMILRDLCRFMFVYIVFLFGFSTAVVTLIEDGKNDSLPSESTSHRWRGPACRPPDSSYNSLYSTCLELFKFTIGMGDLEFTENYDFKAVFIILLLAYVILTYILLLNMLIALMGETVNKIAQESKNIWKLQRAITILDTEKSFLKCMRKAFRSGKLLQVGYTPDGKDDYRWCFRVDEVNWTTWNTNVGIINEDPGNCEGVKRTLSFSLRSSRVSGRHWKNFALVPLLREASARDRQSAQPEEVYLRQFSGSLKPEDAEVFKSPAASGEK
Transient receptor potential cation channel subfamily A member 1 (Rattus norvegicus), sequence (Q6RI86 whole entry): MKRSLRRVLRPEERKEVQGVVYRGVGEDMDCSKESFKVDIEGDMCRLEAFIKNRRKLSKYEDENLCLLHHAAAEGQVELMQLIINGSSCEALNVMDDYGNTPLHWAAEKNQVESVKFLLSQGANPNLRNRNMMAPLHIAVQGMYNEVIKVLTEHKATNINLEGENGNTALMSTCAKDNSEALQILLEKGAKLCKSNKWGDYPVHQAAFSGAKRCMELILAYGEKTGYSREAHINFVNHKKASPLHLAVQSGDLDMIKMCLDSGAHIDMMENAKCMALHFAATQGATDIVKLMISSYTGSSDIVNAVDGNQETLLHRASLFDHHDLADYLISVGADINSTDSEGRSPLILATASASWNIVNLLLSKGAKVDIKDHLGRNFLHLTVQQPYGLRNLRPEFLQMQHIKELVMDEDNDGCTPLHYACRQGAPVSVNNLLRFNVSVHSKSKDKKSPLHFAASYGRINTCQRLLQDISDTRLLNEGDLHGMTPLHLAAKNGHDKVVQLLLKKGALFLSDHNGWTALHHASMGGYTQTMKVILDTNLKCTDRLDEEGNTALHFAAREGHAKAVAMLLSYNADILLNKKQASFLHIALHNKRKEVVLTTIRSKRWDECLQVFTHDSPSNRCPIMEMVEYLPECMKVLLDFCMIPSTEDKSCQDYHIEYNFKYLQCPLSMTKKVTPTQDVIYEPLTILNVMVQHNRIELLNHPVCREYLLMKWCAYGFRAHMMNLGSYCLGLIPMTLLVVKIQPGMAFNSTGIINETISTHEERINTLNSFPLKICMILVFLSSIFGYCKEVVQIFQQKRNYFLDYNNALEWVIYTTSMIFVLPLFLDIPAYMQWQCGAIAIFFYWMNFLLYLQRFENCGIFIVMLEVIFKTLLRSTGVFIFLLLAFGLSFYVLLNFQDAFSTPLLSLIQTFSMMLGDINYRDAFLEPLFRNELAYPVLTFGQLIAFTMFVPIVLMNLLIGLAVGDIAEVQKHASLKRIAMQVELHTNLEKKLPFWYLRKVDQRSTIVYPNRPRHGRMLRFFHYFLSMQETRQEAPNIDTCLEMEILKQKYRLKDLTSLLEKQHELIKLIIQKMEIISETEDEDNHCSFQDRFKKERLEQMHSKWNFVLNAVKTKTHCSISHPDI
T2 sequence (Q6RI86 whole entry): as above

Which Efficacy [1] does the source give for `COc1cc(CNC(=O)CCCC/C=C/C(C)C)ccc1O` here?
Its Efficacy is 100%.

How did the Efficacy [2] turn out when `CC(C)c1cc(CCC(=O)CC(O)Cc2ccccc2)cc(C(C)C)c1O` (stereo not given) was run?
Its Efficacy is less than 10%.

What about the Efficacy [1] of the same compound?
Its Efficacy is less than 10%.

What about the IC50 [3] of the same compound?
Its IC50 is greater than 50 µM.

Which results are given for `O=C(/C=C/CCCCCCc1ccccc1)CCc1ccc(O)cc1`?
Efficacy [2]: 19.7%; EC50 [4]: 0.1 µM; Efficacy [1]: 89.2%; IC50 [5]: 2.3 µM; EC50 [6]: 2.2 µM; IC50 [3]: 1.2 µM

`O=C(CCc1ccc(O)cc1)CC(O)Cc1ccccc1` (stereo not given) was tested. Which Efficacy [2] did it give?
Its Efficacy is 10.8%.

What about the EC50 [4] of the same compound?
Its EC50 is 1 µM.

And the Efficacy [1]?
The Efficacy was 131%.

And the IC50 [5]?
The IC50 was 35.1 µM.

And the EC50 [6]?
Its EC50 is 10.7 µM.

What about the IC50 [3] of the same compound?
The IC50 was 33.5 µM.

For `COc1cc(CCC(=O)CC(O)Cc2ccccc2)ccc1O` (stereo not given), which Efficacy [2] is on record?
The Efficacy was 56.9%.

What about the EC50 [4] of the same compound?
The EC50 was 14.3 µM.

What about the Efficacy [1] of the same compound?
Its Efficacy is less than 10%.

What about the IC50 [5] of the same compound?
The IC50 was 97.8 µM.

And the IC50 [3]?
The IC50 was 13.2 µM.

With `CCCCC/C=C/C(=O)CCc1ccc(O)c(OC)c1` [SHOGAOL] as the compound, how does the Efficacy [2] read?
Its Efficacy is 79.2%.

And the EC50 [4]?
Its EC50 is 0.32 µM.

And the Efficacy [1]?
The Efficacy was 91.1%.

What about the IC50 [5] of the same compound?
Its IC50 is 16.7 µM.

What about the EC50 [6] of the same compound?
The EC50 was 16 µM.

What about the IC50 [3] of the same compound?
Its IC50 is 0.29 µM.

Which Efficacy [2] does the source give for `O=C(CCc1ccc2c(c1)OCO2)CC(O)Cc1ccccc1` (stereo not given) here?
Its Efficacy is less than 10%.

And the Efficacy [1]?
The Efficacy was 16.5%.

What about the IC50 [5] of the same compound?
The IC50 was 14.4 µM.

What about the IC50 [3] of the same compound?
The IC50 was greater than 50 µM.

Which Efficacy [2] does the source give for `CCCCCC(O)CC(=O)CCc1ccc2c(c1)OCO2` (stereo not given) here?
The Efficacy was less than 10%.

And the Efficacy [1]?
The Efficacy was less than 10%.

What about the IC50 [5] of the same compound?
The IC50 was greater than 100 µM.

And the IC50 [3]?
The IC50 was greater than 100 µM.

What does the source list for `O=C(CCc1ccccc1)CC(O)Cc1ccccc1` (stereo not given)?
Efficacy [2]: < 10%; Efficacy [1]: 17.5%; IC50 [5]: 4.5 µM; IC50 [3]: > 50 µM

`CCCCCC(O)CC(=O)CCc1ccccc1` (stereo not given) was tested. Which Efficacy [2] did it give?
Its Efficacy is less than 10%.

What about the Efficacy [1] of the same compound?
Its Efficacy is less than 10%.

What about the IC50 [5] of the same compound?
The IC50 was 56.1 µM.

And the IC50 [3]?
The IC50 was greater than 50 µM.

Which results are given for `Cc1cc(O)c(C(C)C)cc1CCC(=O)CC(O)CCCCCCc1ccccc1` (stereo not given)?
Efficacy [2]: 33.5%; EC50 [4]: 0.5 µM; Efficacy [1]: 163%; IC50 [5]: 14.3 µM; EC50 [6]: 22.1 µM; IC50 [3]: 1.3 µM

`CCCCCC(O)CC(=O)CCc1ccc(O)cc1` (stereo not given) was tested. Which Efficacy [2] did it give?
Its Efficacy is 23.6%.

And the EC50 [4]?
The EC50 was 1.2 µM.

What about the Efficacy [1] of the same compound?
Its Efficacy is 114%.

What about the IC50 [5] of the same compound?
Its IC50 is 22.6 µM.

And the EC50 [6]?
The EC50 was 8.4 µM.

And the IC50 [3]?
Its IC50 is 10.5 µM.

Which Efficacy [2] does the source give for `Cc1cc(O)c(C(C)C)cc1CCC(=O)CC(O)Cc1ccccc1` (stereo not given) here?
The Efficacy was less than 10%.

And the Efficacy [1]?
Its Efficacy is 51.3%.

And the IC50 [5]?
Its IC50 is 39.7 µM.

And the EC50 [6]?
Its EC50 is 3.5 µM.

And the IC50 [3]?
The IC50 was 35.3 µM.

How did the Efficacy [7] turn out when `C=CCN=C=S` was run?
The Efficacy was 41.8%.

For `O=C(CCc1ccc2c(c1)OCO2)CC(O)CCCCCCc1ccccc1` (stereo not given), which IC50 [3] is on record?
Its IC50 is greater than 10 µM.

With `O=C(CCc1ccccc1)CC(O)CCCCCCc1ccccc1` (stereo not given) as the compound, how does the Efficacy [2] read?
Its Efficacy is less than 10%.

What about the Efficacy [1] of the same compound?
The Efficacy was less than 10%.

What about the IC50 [3] of the same compound?
Its IC50 is greater than 10 µM.

For `CCCCCC(O)CC(=O)CCc1cc(C(C)C)c(O)cc1C` (stereo not given), which Efficacy [2] is on record?
The Efficacy was less than 10%.

What about the Efficacy [1] of the same compound?
Its Efficacy is 78.2%.

What about the IC50 [5] of the same compound?
The IC50 was 3.9 µM.

And the EC50 [6]?
The EC50 was 1.1 µM.

And the IC50 [3]?
Its IC50 is 4.8 µM.

Which Efficacy [2] does the source give for `O=C(CCc1ccc(O)cc1)CC(O)CCCCCCc1ccccc1` (stereo not given) here?
Its Efficacy is 43%.

And the EC50 [4]?
Its EC50 is 14.6 µM.

What about the Efficacy [1] of the same compound?
Its Efficacy is less than 10%.

What about the IC50 [5] of the same compound?
Its IC50 is 15.8 µM.

What about the IC50 [3] of the same compound?
The IC50 was 9.4 µM.

With `CC(C)c1cc(CCC(=O)CC(O)CCCCCCc2ccccc2)cc(C(C)C)c1O` (stereo not given) as the compound, how does the Efficacy [2] read?
Its Efficacy is less than 10%.

And the Efficacy [1]?
The Efficacy was less than 10%.

And the IC50 [5]?
Its IC50 is 11.1 µM.

What about the IC50 [3] of the same compound?
Its IC50 is greater than 10 µM.

How did the Efficacy [2] turn out when `CCCCCC(O)CC(=O)CCc1ccc(O)c(OC)c1` (racemic) was run?
Its Efficacy is 51.4%.

What about the EC50 [4] of the same compound?
The EC50 was 3.3 µM.

And the Efficacy [1]?
The Efficacy was 11.4%.

What about the IC50 [5] of the same compound?
The IC50 was greater than 100 µM.

And the EC50 [6]?
The EC50 was 10.4 µM.

What about the IC50 [3] of the same compound?
Its IC50 is 5 µM.

With `COc1cc(CCC(=O)CC(O)CCCCCCc2ccccc2)ccc1O` (stereo not given) as the compound, how does the Efficacy [2] read?
The Efficacy was 60%.

And the EC50 [4]?
The EC50 was 0.11 µM.

What about the Efficacy [1] of the same compound?
Its Efficacy is less than 10%.

And the IC50 [5]?
The IC50 was 38.2 µM.

What about the IC50 [3] of the same compound?
Its IC50 is 0.11 µM.

How did the Efficacy [2] turn out when `CCCCCC(O)CC(=O)CCc1cc(C(C)C)c(O)c(C(C)C)c1` (stereo not given) was run?
The Efficacy was less than 10%.

And the Efficacy [1]?
The Efficacy was 63.6%.

What about the IC50 [5] of the same compound?
Its IC50 is 2.8 µM.

What about the EC50 [6] of the same compound?
Its EC50 is 2.1 µM.

And the IC50 [3]?
Its IC50 is greater than 50 µM.
